Here are results for 31 molecules from PubChem BioAssay AID652011 (Sanford-Burnham Center for Chemical Genomics, 2013).

SMILES strings stand for the structures. Values joined by “and” are separate entries in the source; they are usually repeats but may differ in a detail not shown here. Equal values may be shown once.

Sequence of Hypoxia-inducible factor 1-alpha (Homo sapiens) (Q16665 whole entry, looked up): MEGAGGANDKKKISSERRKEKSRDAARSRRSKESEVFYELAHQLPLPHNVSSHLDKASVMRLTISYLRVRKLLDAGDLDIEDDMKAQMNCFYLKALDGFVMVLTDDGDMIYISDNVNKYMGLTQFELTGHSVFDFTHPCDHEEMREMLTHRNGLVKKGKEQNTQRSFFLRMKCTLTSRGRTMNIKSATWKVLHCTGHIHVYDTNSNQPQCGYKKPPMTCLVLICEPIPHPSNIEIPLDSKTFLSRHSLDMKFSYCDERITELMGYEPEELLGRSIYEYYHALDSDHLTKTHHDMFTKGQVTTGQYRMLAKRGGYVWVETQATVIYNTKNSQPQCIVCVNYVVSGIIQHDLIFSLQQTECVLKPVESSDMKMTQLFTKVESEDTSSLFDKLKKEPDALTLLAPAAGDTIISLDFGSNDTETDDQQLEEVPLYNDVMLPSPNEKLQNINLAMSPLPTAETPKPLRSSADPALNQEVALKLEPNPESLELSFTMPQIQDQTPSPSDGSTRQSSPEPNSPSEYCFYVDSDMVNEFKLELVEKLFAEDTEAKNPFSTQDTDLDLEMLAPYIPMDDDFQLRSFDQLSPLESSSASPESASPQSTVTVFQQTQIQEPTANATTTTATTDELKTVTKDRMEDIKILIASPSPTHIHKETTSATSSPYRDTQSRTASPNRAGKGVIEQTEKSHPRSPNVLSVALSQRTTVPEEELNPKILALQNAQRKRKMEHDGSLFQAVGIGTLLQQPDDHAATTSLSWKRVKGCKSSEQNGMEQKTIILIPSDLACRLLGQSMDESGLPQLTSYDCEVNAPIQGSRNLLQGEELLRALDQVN

The assay addresses Hypoxia-inducible factor 1-alpha (Homo sapiens) (UniProt Q16665). Description: HIF-1a and HIF-2a reporter inhibitors, SAR follow-up, cell-based, luminescence, MIAPaCa-2, 786-0, panel (AID 652011). To be noted: MIAPaCa-2/PANC HIF reporter, luciferase luminescence, desferoxamine, overnight, HIF1a, run 2; at 99 µM (top of the series). The procedure, abridged: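 Also added: desferoxamine added before compound. Dosing: compounds from 10 mM and 0.3125 mM stocks, 1% DMSO final. Timing: overnight seeding and compound exposure, 37 °C, 5% CO2, 10-min detection. Detection: luciferase luminescence with One-Glo reagent.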
As to `CNC(=O)CCc1nc(-c2ccc(C(C)(C)C)cc2)no1`, the inhibition came out at 18.4%.
In the case of `CCCCc1ccc(-c2noc(CCC(=O)NC(C)(C)C)n2)cc1`, the inhibition was determined as 93%.
On to `CCOc1ccc(-c2noc(CCC(=O)NC)n2)cc1`, for which the inhibition was -24%.
Then `CCc1ccc(-c2noc(CCC(=O)NC3CC3)n2)cc1`, with -49.4%; and `CC(C)c1ccc(-c2noc(CCC(=O)NC3CC3)n2)cc1`, with -9.97%.
Then `CCc1ccc(-c2noc(CCC(=O)NC(C)CC)n2)cc1` (stereo unspecified), with -24.3%; and `CC(C)(C)c1ccc(-c2noc(CCC(=O)O)n2)cc1`, with 94.9%.
As for `CNC(=O)CCc1nc(-c2ccc(Cl)cc2)no1`, the figure is -33.8%; as for `CCNC(=O)CCc1nc(-c2ccccc2C)no1`, -28.2%; as for `CCNC(=O)CCc1nc(-c2ccc(C(C)C)cc2)no1`, -15.6%.
Take `CCc1ccc(-c2noc(CCC(=O)NC(C)(C)C)n2)cc1`: the inhibition is -0.564%.
Consider `CCNC(=O)CCc1nc(-c2ccc(OCC)cc2)no1`, for which the inhibition was -42.2%.
Then `CCNC(=O)CCc1nc(-c2ccc(CC)cc2)no1`, with -31.3%; and `COc1cccc(NC(=O)CCc2nc(-c3ccc(C(C)(C)C)cc3)no2)c1`, with 81.2%.
On to `CCC(C)NC(=O)CCc1nc(-c2ccc(C(C)(C)C)cc2)no1` (stereo unspecified), for which the inhibition is -28.9%.
Then `CCNC(=O)CCc1nc(-c2ccccc2Cl)no1`, with -3.81%; and `CCNC(=O)CCc1nc(-c2cccc(OC)c2)no1`, with -31.4%; and `CC(C)(C)c1ccc(-c2noc(CCC(=O)NC3CCC3)n2)cc1`, with 54.4%.
Then `C=CCNC(=O)CCc1nc(-c2ccc(C(C)(C)C)cc2)no1`, with 34.7%; and `CCCCc1ccc(-c2noc(CCC(=O)NC)n2)cc1`, with 9.8%.
As for `CC(C)(C)c1ccc(-c2noc(CCC(=O)N3CCOCC3)n2)cc1`, the figure is -1.55%; as for `CN(C)C(=O)CCc1nc(-c2ccc(C(C)(C)C)cc2)no1`, -8.56% and -52.1%.
Consider `CCCCc1ccc(-c2noc(CCC(=O)NC(C)CC)n2)cc1` (stereo unspecified), for which the inhibition is 58.1%.
Then `CC(C)(C)c1ccc(-c2noc(CCC(=O)N3CCCCC3)n2)cc1`, with 103%; and `CNC(=O)CCc1nc(-c2ccccc2)no1`, with -20.8% and 17.9%; and `CNC(=O)CCc1nc(-c2ccc(C(C)C)cc2)no1`, with -35.5%.
Then `CCC(C)NC(=O)CCc1nc(-c2ccc(C(C)C)cc2)no1` (stereo unspecified), with -0.644%.
Then `CC(C)(C)NC(=O)CCc1nc(-c2ccccc2)no1`, with -36.5%; and `CNC(=O)CCc1nc(-c2ccc(OC)cc2)no1`, with -31.5%.
Regarding `CC(C)(C)c1ccc(-c2noc(CCC(=O)Nc3cccnc3)n2)cc1`, the inhibition is 85.6%.
As for `CCc1ccc(-c2noc(CCC(=O)NC)n2)cc1`, the figure is -34.1%.

By inhibition is commonly meant the change of the read-out against control, counted positive when it falls.
